Measured values: ChEMBL document CHEMBL3608285, “Citrifelins A and B, Citrinin Adducts with a Tetracyclic Framework from Cocultures of Marine-Derived Isolates of Penicillium citrinum and Beauveria felina” (2015)
In brackets after ≈: the same amount, converted by molar mass. Activity calls are given as the source filed them. The calls are words filed in the database; no cut-off is given here. Numbered stars: 1 amine (or outer) side, 2 acyl side, 3 side chain; on linkers, the order of the positions; unused ones are H or OH. Square brackets hold non-standard residues; d marks the D form. Peptide text beside a SMILES is read from it. X1 = C[C@H]1CCN([*:1])[C@@H]1C(=O)[*:2]; dLac(3-vinyl) = C=CC[C@@H](O)C(=O)O; NMeF = CN[C@@H](Cc1ccccc1)C(=O)O; Hica(2S) = CC(C)C[C@H](O)C(=O)O; NMeV = CN[C@H](C(=O)O)C(C)C; NMeA = CN[C@@H](C)C(=O)O; βAla = NCCC(=O)O

Assays:
Vibrio harveyi = assay: Antimicrobial activity against Vibrio harveyi by well diffusion method; format: functional, organism-based
Outline: (§1)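 Agar well diffusion assay against the bacterial test strain; chloromycetin run alongside as positive control. Method follows a cited earlier protocol.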

Vibrio anguillarum = assay: Antimicrobial activity against Vibrio anguillarum by well diffusion method; format: functional, organism-based; outline: as §1
Aeromonas hydrophila = assay: Antimicrobial activity against Aeromonas hydrophila by well diffusion method; format: functional, organism-based; outline: as §1
Edwardsiella tarda = assay: Antimicrobial activity against Edwardsiella tarda by well diffusion method; format: functional, organism-based; outline: as §1
Vibrio alginolyticus = assay: Antimicrobial activity against Vibrio alginolyticus by well diffusion method; format: functional; outline: as §1
Vibrio parahaemolyticus = assay: Antimicrobial activity against Vibrio parahaemolyticus by well diffusion method; format: functional, organism-based; outline: as §1
Staphylococcus aureus = assay: Antimicrobial activity against Staphylococcus aureus by well diffusion method; format: functional
Escherichia coli = assay: Antimicrobial activity against Escherichia coli by well diffusion method; format: functional

Structure (SMILES)	MIC (Vibrio harveyi)	MIC (Vibrio anguillarum)	MIC (Aeromonas hydrophila)	MIC (Edwardsiella tarda)	MIC (Vibrio alginolyticus)	MIC (Staphylococcus aureus) [µg/mL]	MIC (Escherichia coli) [µg/mL]	MIC (Vibrio parahaemolyticus)
COc1cc([C@H]2C[C@H]3O[C@H](C)[C@@H](C)c4c(C)c(O)cc(c43)O2)ccc1O	inactive	inactive	inactive	inactive	16 µg/mL (≈ 44.9 µM)	4 (≈ 11.2 µM)	2 (≈ 5.61 µM)	inactive
Cc1c2c(c3oc4cc(=O)c(C)c5c-4c(c3c1O)O[C@H](C)[C@H]5C)O[C@H](C)[C@H]2C	inactive	inactive	inactive	inactive	inactive	–	–	inactive
C=CC[C@H]1OC(=O)CCNC(=O)[C@H](C)N(C)C(=O)[C@H](C(C)C)N(C)C(=O)[C@H]([C@@H](C)CC)NC(=O)[C@@H]2[C@@H](C)CCN2C1=O (cyclo(I[NMeV][NMeA][βAla][dLac(3-vinyl)][X1]))	inactive	inactive	inactive	inactive	inactive	–	–	inactive
Cc1c(O)c(C(=O)O)c(O)c2c1[C@H](C)[C@@H](C)OC2=O	inactive	inactive	inactive	inactive	inactive	–	–	inactive

Second part, led by results:

MIC (Vibrio harveyi)	MIC (Vibrio anguillarum)	MIC (Aeromonas hydrophila)	MIC (Edwardsiella tarda)	MIC (Vibrio alginolyticus)	MIC (Staphylococcus aureus) [µg/mL]	MIC (Escherichia coli) [µg/mL]	Structure (SMILES)	MIC (Vibrio parahaemolyticus)
inactive	inactive	inactive	inactive	inactive	–	–	C=CC[C@H]1OC(=O)CCNC(=O)[C@H](C)N(C)C(=O)[C@H](C(C)C)N(C)C(=O)[C@H]([C@@H](C)CC)NC(=O)[C@@H]2CCCN2C1=O (cyclo([dLac(3-vinyl)]PI[NMeV][NMeA][βAla]))	inactive
inactive	inactive	inactive	inactive	8 µg/mL (≈ 36 µM)	–	–	Cc1c(O)cc(O)c2c1[C@H](C)[C@@H](C)OC2=O	inactive
inactive	inactive	inactive	inactive	inactive	–	–	CC(C)C[C@@H]1OC(=O)CCNC(=O)[C@H](Cc2ccccc2)N(C)C(=O)[C@H](C(C)C)N(C)C(=O)[C@H](Cc2ccccc2)NC(=O)[C@@H]2[C@@H](C)CCN2C1=O (cyclo(F[NMeV][NMeF][βAla][Hica(2S)][X1]))	inactive
inactive	inactive	inactive	inactive	inactive	–	–	CC(C)C[C@@H]1OC(=O)CCNC(=O)[C@H](Cc2ccccc2)N(C)C(=O)[C@H](C(C)C)N(C)C(=O)[C@H](Cc2ccccc2)NC(=O)[C@@H]2CCCN2C1=O (cyclo(F[NMeV][NMeF][βAla][Hica(2S)]P))	inactive
inactive	inactive	inactive	inactive	16 µg/mL (≈ 49 µM)	8 (≈ 24.5 µM)	8 (≈ 24.5 µM)	Cc1c(O)cc2c3c1[C@H](C)[C@@H](C)O[C@@H]3C[C@H](c1ccc(O)cc1)O2	inactive
